We go through 17 compounds from ChEMBL document CHEMBL1152551, “Synthesis and pharmacological evaluation of novel 1- and 8-substituted-3-furfuryl xanthines as adenosine receptor antagonists” (Bioorg Med Chem, 2009).

The structures appear in SMILES notation.

A word on the Ki: it is the equilibrium dissociation constant of an inhibitor or competing ligand from its target. The low end stands for a stronger hold on the target, the high end for a looser hold on the target.

T2 sequence (P29274 whole entry): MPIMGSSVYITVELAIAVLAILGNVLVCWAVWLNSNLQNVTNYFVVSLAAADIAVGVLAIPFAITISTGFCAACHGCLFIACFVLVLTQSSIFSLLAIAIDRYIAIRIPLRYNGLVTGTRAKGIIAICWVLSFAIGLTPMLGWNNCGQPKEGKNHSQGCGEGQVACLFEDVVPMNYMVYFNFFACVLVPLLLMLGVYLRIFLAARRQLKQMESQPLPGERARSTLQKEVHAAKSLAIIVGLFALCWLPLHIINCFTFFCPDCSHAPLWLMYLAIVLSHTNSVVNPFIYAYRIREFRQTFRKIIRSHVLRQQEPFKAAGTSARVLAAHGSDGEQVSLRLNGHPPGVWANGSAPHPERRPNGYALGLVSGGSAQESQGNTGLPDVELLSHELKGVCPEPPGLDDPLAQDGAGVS

One experiment has as its target T1, Adenosine receptor A1 (Rattus norvegicus) (UniProt P25099).
T1 sequence (whole entry): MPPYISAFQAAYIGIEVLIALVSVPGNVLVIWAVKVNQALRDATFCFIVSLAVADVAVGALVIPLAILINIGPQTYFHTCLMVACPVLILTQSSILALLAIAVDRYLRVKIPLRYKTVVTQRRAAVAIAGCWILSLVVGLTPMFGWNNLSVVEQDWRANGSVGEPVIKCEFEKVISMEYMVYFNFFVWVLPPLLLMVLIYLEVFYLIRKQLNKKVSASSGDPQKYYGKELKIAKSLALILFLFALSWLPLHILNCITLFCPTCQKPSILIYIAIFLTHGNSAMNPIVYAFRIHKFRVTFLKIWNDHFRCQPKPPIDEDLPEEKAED
In words: Displacement of [3H]DPCPX form adenosine A1 receptor in rat cortex membrane at 1 uM. It counts as cell membranes. Put shortly:
(§1)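 Single concentration of 1 µM tested for displacement of specific radioligand binding, given as percentage displacement. Rat A1 in rat cortex membranes with [3H]DPCPX; human A2B in HEK-293 cells with [3H]DPCPX; human A2A in HeLa cells with [3H]ZM241385; human A3 in HeLa cells with [3H]NECA.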
Consider `CCn1c(=O)c2[nH]c(Cc3ccco3)nc2n(Cc2ccco2)c1=O`, for which the Activity was determined as 24%.
The compound `C=CCn1c(=O)c2[nH]c(Cc3cccs3)nc2n(Cc2ccco2)c1=O` yielded an Activity of 23%.
The same measure, in the same setting: the figure for `Cn1c(=O)c2[nH]c(Cc3ccco3)nc2n(Cc2ccco2)c1=O` is 14%; for `CCn1c(=O)c2[nH]c(Cc3ccccc3)nc2n(Cc2ccco2)c1=O` it is 41%.

The next experiment addresses T2, Adenosine receptor A2a (Homo sapiens, UniProt P29274). In words: Displacement of [3H]ZM241385 from human adenosine A2A receptor expressed in HeLa cells at 1 uM by microplate beta scintillation counting. Type of experiment: cell-based. Put shortly:
as §1
In general terms: Loss of bound radioactivity is the signal in a displacement assay; it reports binding, not function.
In turn, `CC[S+]([O-])CCn1c(=O)c2[nH]c(Cc3ccco3)nc2n(Cc2ccco2)c1=O` (stereo not given) returned an Activity of 5%.
The same measure, in the same setting: the figure for `CCSCCn1c(=O)c2[nH]c(Cc3ccccc3)nc2n(Cc2ccco2)c1=O` is 11%; for `CCCn1c(=O)c2[nH]c(Cc3ccco3)nc2n(Cc2ccco2)c1=O` it is 33%.
`CCCCCn1c(=O)c2[nH]c(Cc3ccccc3)nc2n(Cc2ccco2)c1=O`: the Activity is 7%.
Compound `CC(C)Cn1c(=O)c2[nH]c(Cc3ccccc3)nc2n(Cc2ccco2)c1=O` came in with an Activity of 13%.
Same read-out and setting: then `CCOCCn1c(=O)c2[nH]c(Cc3cccs3)nc2n(Cc2ccco2)c1=O`, with 1%; and `CCCn1c(=O)c2[nH]c(Cc3cccs3)nc2n(Cc2ccco2)c1=O`, with 19%; and `CC(C)Cn1c(=O)c2[nH]c(Cc3cccs3)nc2n(Cc2ccco2)c1=O`, with 11%.
`O=c1c2[nH]c(Cc3cccs3)nc2n(Cc2ccco2)c(=O)n1CC1CC1`: the Activity was 12%.
Regarding `CC[S+]([O-])CCn1c(=O)c2[nH]c(Cc3cccs3)nc2n(Cc2ccco2)c1=O` (stereo not given), the Activity worked out at 10%.

The target in the next experiment is T3, Adenosine receptor A1 (Rattus norvegicus, UniProt P25099).
T3 sequence (P25099 whole entry): T1 sequence (whole entry)
The experiment is described as follows: Displacement of [3H]DPCPX form adenosine A1 receptor in rat cortex membrane. Type of experiment: cell membranes. Put shortly: (§2)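 Competition binding with radioligand: rat A1 in rat cortex membranes with [3H]DPCPX; human A2B expressed in HEK-293 cells with [3H]DPCPX; human A2A expressed in HeLa cells with [3H]ZM241385. Affinity reported as pKi; compounds not fully displacing specific binding at 1 µM were instead given as displacement percentage. SEM below 10%.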
`COCCn1c(=O)c2c(nc(Cc3ccccc3)n2C)n(Cc2ccco2)c1=O`: the Ki was 174 nM.
The compound `CCCn1c(=O)c2c(nc(Cc3ccco3)n2C)n(Cc2ccco2)c1=O` had a Ki of 132 nM. The Ki values of the last two compounds are within 1.5-fold of each other.
The same measure, in the same setting: then `CCn1c(=O)c2[nH]c(Cc3cccs3)nc2n(Cc2ccco2)c1=O`, with 468 nM; and `CCSCCn1c(=O)c2[nH]c(Cc3ccccc3)nc2n(Cc2ccco2)c1=O`, with 398 nM.
The same measure, in the same setting: then `CCCn1c(=O)c2[nH]c(Cc3ccco3)nc2n(Cc2ccco2)c1=O`, with 417 nM; and `CCCCCn1c(=O)c2[nH]c(Cc3ccccc3)nc2n(Cc2ccco2)c1=O`, with 871 nM.
For the compound `CC(C)Cn1c(=O)c2[nH]c(Cc3ccccc3)nc2n(Cc2ccco2)c1=O`, the affinity corresponds to a Ki of 490 nM.
On the same count and under the same terms, the figure for `CCCn1c(=O)c2[nH]c(Cc3cccs3)nc2n(Cc2ccco2)c1=O` is 339 nM; for `O=c1c2[nH]c(Cc3cccs3)nc2n(Cc2ccco2)c(=O)n1CC1CC1` it is 347 nM.

In a further experiment the target is T4, Adenosine receptor A3 (Homo sapiens) (UniProt P0DMS8).
T4 sequence (whole entry): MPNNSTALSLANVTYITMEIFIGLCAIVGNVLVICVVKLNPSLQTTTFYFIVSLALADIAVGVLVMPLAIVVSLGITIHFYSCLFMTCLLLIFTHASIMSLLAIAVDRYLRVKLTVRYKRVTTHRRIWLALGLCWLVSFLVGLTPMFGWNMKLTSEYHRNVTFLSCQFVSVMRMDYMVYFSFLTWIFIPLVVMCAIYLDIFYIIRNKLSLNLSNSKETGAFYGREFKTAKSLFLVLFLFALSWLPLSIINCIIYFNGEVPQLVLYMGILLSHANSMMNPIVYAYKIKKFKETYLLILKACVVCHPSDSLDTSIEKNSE
In words: Displacement of [3H]NECA from human recombinant adenosine A3 receptor expressed in HeLa cells at 1 uM. Type of experiment: cell-based. In short, it runs like this: as §1
For the compound `COCCn1c(=O)c2c(nc(Cc3ccccc3)n2C)n(Cc2ccco2)c1=O`, the Activity amounted to 5%.
Still for that read-out and setting: then `CCCn1c(=O)c2c(nc(Cc3ccco3)n2C)n(Cc2ccco2)c1=O`, with 41%; and `CCn1c(=O)c2[nH]c(Cc3ccco3)nc2n(Cc2ccco2)c1=O`, with 18%; and `C=CCn1c(=O)c2[nH]c(Cc3cccs3)nc2n(Cc2ccco2)c1=O`, with 4%.
The same measure, in the same setting: the figure for `CCn1c(=O)c2[nH]c(Cc3cccs3)nc2n(Cc2ccco2)c1=O` is 3%; for `CCSCCn1c(=O)c2[nH]c(Cc3ccccc3)nc2n(Cc2ccco2)c1=O` it is 14%.
Turning to `Cn1c(=O)c2[nH]c(Cc3ccco3)nc2n(Cc2ccco2)c1=O`, the Activity amounted to 6%.
The same measure, in the same setting: the figure for `CCCn1c(=O)c2[nH]c(Cc3ccco3)nc2n(Cc2ccco2)c1=O` is 3%.
`CCCCCn1c(=O)c2[nH]c(Cc3ccccc3)nc2n(Cc2ccco2)c1=O`: the Activity was found to be 24%.
Still for that read-out and setting: the figure for `CC(C)Cn1c(=O)c2[nH]c(Cc3ccccc3)nc2n(Cc2ccco2)c1=O` is 8%; for `CCCn1c(=O)c2[nH]c(Cc3cccs3)nc2n(Cc2ccco2)c1=O` it is 2%; for `CCn1c(=O)c2[nH]c(Cc3ccccc3)nc2n(Cc2ccco2)c1=O` it is 5%.
For the compound `O=c1c2[nH]c(Cc3cccs3)nc2n(Cc2ccco2)c(=O)n1CC1CC1`, the Activity is 21%.

The target of another experiment is T5, Adenosine receptor A2b (Homo sapiens) (UniProt P29275).
T5 sequence (whole entry): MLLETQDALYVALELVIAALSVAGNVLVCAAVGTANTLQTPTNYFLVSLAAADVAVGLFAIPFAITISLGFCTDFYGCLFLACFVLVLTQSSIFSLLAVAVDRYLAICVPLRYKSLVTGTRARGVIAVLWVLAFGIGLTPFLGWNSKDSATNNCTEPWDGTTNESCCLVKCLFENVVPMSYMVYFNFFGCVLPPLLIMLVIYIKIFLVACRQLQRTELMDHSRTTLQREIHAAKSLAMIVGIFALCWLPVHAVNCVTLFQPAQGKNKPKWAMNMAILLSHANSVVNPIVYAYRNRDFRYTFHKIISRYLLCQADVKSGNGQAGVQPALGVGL
The experiment is described as follows: Displacement of [3H]DPCPX from human adenosine A2B receptor expressed in HEK293 cells at 1 uM. Type of experiment: cell-based. Put shortly:
as §1
Compound `CC[S+]([O-])CCn1c(=O)c2[nH]c(Cc3ccco3)nc2n(Cc2ccco2)c1=O` (stereo not given) yielded an Activity of 13%.
Still for that read-out and setting: then `CCCn1c(=O)c2[nH]c(Cc3ccco3)nc2n(Cc2ccco2)c1=O`, with 66%; and `CCCCCn1c(=O)c2[nH]c(Cc3ccccc3)nc2n(Cc2ccco2)c1=O`, with 47%; and `CC(C)Cn1c(=O)c2[nH]c(Cc3ccccc3)nc2n(Cc2ccco2)c1=O`, with 33%.
In turn, `CCOCCn1c(=O)c2[nH]c(Cc3cccs3)nc2n(Cc2ccco2)c1=O` yielded an Activity of 27%.
On the same count and under the same terms, the figure for `CCCn1c(=O)c2[nH]c(Cc3cccs3)nc2n(Cc2ccco2)c1=O` is 68%; for `CC(C)Cn1c(=O)c2[nH]c(Cc3cccs3)nc2n(Cc2ccco2)c1=O` it is 44%.
On the same count and under the same terms, then `O=c1c2[nH]c(Cc3cccs3)nc2n(Cc2ccco2)c(=O)n1CC1CC1`, with 42%.
Compound `CC[S+]([O-])CCn1c(=O)c2[nH]c(Cc3cccs3)nc2n(Cc2ccco2)c1=O` (stereo not given) gave an Activity of 33%.

The target of another experiment is T2, Adenosine receptor A2a. In words: Displacement of [3H]ZM241385 from human adenosine A2A receptor expressed in HeLa cells by microplate beta scintillation counting. It counts as cell-based. Put shortly:
as §2
`COCCn1c(=O)c2c(nc(Cc3ccccc3)n2C)n(Cc2ccco2)c1=O` had a Ki of 912 nM. That is a sub-micromolar value.
`CCCn1c(=O)c2c(nc(Cc3ccco3)n2C)n(Cc2ccco2)c1=O` gave a Ki of 309 nM.
Same read-out and setting: then `CCn1c(=O)c2[nH]c(Cc3ccco3)nc2n(Cc2ccco2)c1=O`, with 525 nM; and `C=CCn1c(=O)c2[nH]c(Cc3cccs3)nc2n(Cc2ccco2)c1=O`, with 1450 nM.
Take `CCn1c(=O)c2[nH]c(Cc3cccs3)nc2n(Cc2ccco2)c1=O`: the affinity corresponds to a Ki of 363 nM.
Same read-out and setting: then `Cn1c(=O)c2[nH]c(Cc3ccco3)nc2n(Cc2ccco2)c1=O`, with 427 nM; and `CCn1c(=O)c2[nH]c(Cc3ccccc3)nc2n(Cc2ccco2)c1=O`, with 1050 nM.

Another experiment deals with T6, Adenosine receptor A2b (Homo sapiens, UniProt P29275).
T6 sequence (P29275 whole entry): T5 sequence (whole entry)
The experiment is described as follows: Displacement of [3H]DPCPX from human adenosine A2B receptor expressed in HEK293 cells. It counts as cell-based. In short, it runs like this: as §2
`COCCn1c(=O)c2c(nc(Cc3ccccc3)n2C)n(Cc2ccco2)c1=O` gave a Ki of 61.7 nM.
Still for that read-out and setting: the figure for `CCCn1c(=O)c2c(nc(Cc3ccco3)n2C)n(Cc2ccco2)c1=O` is 19.1 nM.
Still for that read-out and setting: then `CCn1c(=O)c2[nH]c(Cc3ccco3)nc2n(Cc2ccco2)c1=O`, with 126 nM; and `C=CCn1c(=O)c2[nH]c(Cc3cccs3)nc2n(Cc2ccco2)c1=O`, with 550 nM; and `CCn1c(=O)c2[nH]c(Cc3cccs3)nc2n(Cc2ccco2)c1=O`, with 120 nM.
On the same count and under the same terms, the figure for `CCSCCn1c(=O)c2[nH]c(Cc3ccccc3)nc2n(Cc2ccco2)c1=O` is 832 nM; for `Cn1c(=O)c2[nH]c(Cc3ccco3)nc2n(Cc2ccco2)c1=O` it is 316 nM; for `CCn1c(=O)c2[nH]c(Cc3ccccc3)nc2n(Cc2ccco2)c1=O` it is 162 nM.
